According to ChEMBL document CHEMBL1124644, “Exploration of phenyl-spaced 2-amino-(5-9)-phosphonoalkanoic acids as competitive N-methyl-D-aspartic acid antagonists” (J Med Chem, 1989):
Values belong to the compound of their own block, whether it stands above or below them. Active and inactive are the calls of the source. The rule behind the calls is not given here.

Experiments:
[1] = biological target: T1, Glutamate NMDA receptor (Rattus norvegicus) (UniProt P35439+Q00959+Q00960+Q00961+Q62645+Q8VHN2+Q9R1M7); experiment: N-methyl-D-aspartate glutamate receptor antagonistic ability of 100 uM of compound was assessed from the ability to displace [3H]CPP29,30 from rat cortical membranes.; format: cell membranes; details: Membrane
[2] = biological target: T1, Glutamate NMDA receptor (Rattus norvegicus); experiment: NMDA receptor antagonistic ability of 100 uM of compound was assessed from the ability to displace [3H]CPP29,30 from rat cortical membranes.; format: cell membranes; details: Membrane
[3] = species: Mus musculus; experiment: Compound was tested for the maximum dose that protects from NMDA-induced death in mice; Inactive; format: functional
Method in brief: (§1)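 CF-1 mice (22–28 g) got the test agent by retrobulbar iv injection in 0.9% saline (5 mL/kg), then NMDA 25 mg/kg retrobulbar iv 5 or 30 min later. Doses were tested up to 30 mg/kg, scoring protection from lethal seizures.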

[4] = biological target: Glutamate NMDA receptor; experiment: NMDA receptor antagonistic activity was assessed from the ability to displace [3H]CPP29,30 from rat cortical membranes.
Method in brief: (§2)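 Crude synaptic membranes came from Long-Evans male rat forebrain (minus cerebellum and brainstem) and were treated with 0.01% Triton X-100 for 30 min at 37 °C, then washed. Membranes (200–400 µg protein/mL) were incubated with 10 nM [³H]CPP in 50 mM Tris-HCl, pH 7.6, for 15 min at 23 °C, in triplicate, and separated by centrifugation. Nonspecific binding was defined with 1 mM L-glutamate. IC50 came from a nonlinear fit of four or more concentrations.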

[5] = species: Mus musculus; experiment: N-methyl-D-aspartate glutamate receptor antagonist activity of compound was demonstarted by the inhibition of NMDA-induced lethality in mouse; format: functional
Method in brief: (§3)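 CF-1 mice (22–28 g) were dosed retrobulbar with test agent or vehicle (0.9% saline, 5 mL/kg), 5 or 30 min before a bolus retrobulbar injection of NMDA (25 mg/kg) in saline into the other eye. The endpoint was prevention of death from seizures. ED50 came from at least three half-log doses with 10 mice per dose.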

[6] = species: Mus musculus; experiment: N-methyl-D-aspartate glutamate receptor antagonist activity was measured as ataxia (the inability of the mice to cling to screen platform upon its inversion.); format: functional
Method in brief: (§4)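 CF-1 mice (22–28 g) were dosed retrobulbarly with test agent or vehicle (0.9% saline, 5 mL/kg). Just before the NMDA challenge they were placed on an inverted screen. Ataxia was scored as failure to cling to the platform after inversion, and ED50 values were derived from dose-response data.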

[7] = biological target: Glutamate NMDA receptor; experiment: N-methyl-D-aspartate glutamate receptor antagonistic activity was assessed from the ability to inhibit glutamate-induced accumulation of [Ca2+] in cultured rat cortical neurons.; format: functional
Method in brief: (§5)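 Cortical neurons from E18 Sprague-Dawley rat fetuses were tested 14–16 days after plating. Cells were exposed for 30 min at 37 °C to 100 µM L-glutamate with ⁴⁵Ca²⁺ (2 µCi/mL) in Mg-free HBSS containing 1.4 mM CaCl₂ at pH 7.4, then washed and lysed for counting. Baseline uptake was subtracted. IC50 came from at least four half-log concentrations with six or more replicates each.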

[8] = biological target: Glutamate NMDA receptor; experiment: (§6) N-methyl-D-aspartate glutamate receptor antagonistic activity was assessed from the ability to displace [3H]CPP29,30 from rat cortical membranes.; method in brief: as §2
[9] = biological target: Glutamate NMDA receptor; experiment: as §6; remark: listed apart in the source
[10] = species: Mus musculus; experiment: NMDA receptor antagonist activity was measured as ataxia (the inability of the mice to cling to screen platform upon its inversion.); format: functional; method in brief: as §4
[11] = system: Mus musculus; experiment: NMDA receptor antagonist activity of compound was demonstarted in vivo, by the inhibition of NMDA-induced lethality in mouse; format: functional; method in brief: as §3
[12] = biological target: Glutamate NMDA receptor; experiment: NMDA receptor antagonistic activity was assessed from the ability to displace [3H]CPP29,30 from rat cortical membranes; method in brief: as §2
[13] = biological target: Glutamate NMDA receptor; experiment: NMDA receptor antagonistic activity was assessed in vitro by the assement of ability to inhibit glutamate-induced accumulation of [Ca2+] in cultured rat cortical neurons.; format: functional; method in brief: as §5
[14] = species: Mus musculus; experiment: Compound was tested for the maximum dose that protects from NMDA-induced death; format: functional; method in brief: as §1
[15] = system: Mus musculus; experiment: N-methyl-D-aspartate glutamate receptor antagonist activity of compound was demonstarted by the inhibition of NMDA-induced lethality in mouse;IA means Compound was inactive at 30 mg/kg when examined after 5 or 30 min after iv dosing.; format: functional, organism-based; set-up: dose 30 mg/kg
Method in brief: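 CF-1 mice (22–28 g) received test agent or vehicle (0.9% saline, 5 mL/kg) by retrobulbar injection 5 min before a bolus retrobulbar NMDA dose of 25 mg/kg in saline, which causes lethal seizures in untreated controls. Protection from death was scored. ED50 came from dose-response curves of at least three half-log doses with 10 mice per dose.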

[16] = system: Mus musculus; experiment: N-methyl-D-aspartate glutamate receptor antagonist activity was measured as ataxia (the inability of the mice to cling to screen platform upon its inversion; IA means Compound was inactive at 30 mg/kg when examined after 5 or 30 min after iv dosing; format: functional, organism-based; set-up: dose 30 mg/kg; method in brief: as §4
[17] = biological target: T1, Glutamate NMDA receptor (Rattus norvegicus); experiment: N-methyl-D-aspartate glutamate receptorA antagonistic activity was assessed from the ability to inhibit glutamate-induced accumulation of [Ca2+] in cultured rat cortical neurons;IA means Compound was inactive up to 250 uM.; format: functional; method in brief: as §5
[18] = system: Mus musculus; experiment: Compound was tested in vivo for the maximum dose that protects from NMDA-induced death in mice; Inactive; format: functional; method in brief: as §1
[19] = system: Mus musculus; experiment: NMDA antagonist activity was measured as ataxia (the inability of the mice to cling to screen platform upon its inversion.) tested in vivo; format: functional
Method in brief: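 Ataxia was scored in CF-1 mice (22–28 g) on an inverted screen, as failure to cling when the platform was inverted. Scoring was done just before NMDA challenge (25 mg/kg, retrobulbar iv) and after retrobulbar dosing of the test agent in 0.9% saline (5 mL/kg). The result is reported as an ED50.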

[20] = system: Mus musculus; experiment: NMDA receptor antagonist activity of compound was demonstarted in vivo by the inhibition of NMDA-induced lethality in mouse tested in vivo; format: functional; method in brief: as §3
[21] = biological target: Glutamate NMDA receptor; experiment: NMDA receptor antagonistic activity was assessed in vitro by deteriming the ability to inhibit glutamate-induced accumulation of [Ca2+] in cultured rat cortical neurons.; format: functional
Method in brief: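 Rat (Sprague-Dawley, E18) cerebral hemisphere neurons, trypsin-dissociated, plated on poly-L-lysine at 200 000 cells/cm², used on days 14–16. Assay in serum- and Mg-free HBSS with 1.4 mM CaCl₂, pH 7.4, 37 °C. 30-min exposure to 100 µM L-glutamate (final) plus trace ⁴⁵Ca²⁺, with or without test agent. Baseline subtracted. IC50 from ≥4 half-log concentrations, ≥6 replicates each.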

Structure (SMILES): NC(C(=O)O)c1ccc(P(=O)(O)O)cc1 (stereo not drawn)
- I [2]: 10%

Structure (SMILES): NC(C(=O)O)c1cccc(P(=O)(O)O)c1 (stereo not drawn)
- Max dose [3]: 30 mg/kg
- IC50 [4]: 17.4 µM

Structure (SMILES): NC(C(=O)O)c1ccc(CCCP(=O)(O)O)cc1 (stereo not drawn)
- I [2]: 20%

Structure (SMILES): NC(C(=O)O)c1ccc(CCP(=O)(O)O)cc1 (stereo not drawn)
- I [2]: 4%

Structure (SMILES): NC(Cc1ccc(CP(=O)(O)O)cc1)C(=O)O (stereo not drawn)
- ED50 [5]: 74 mg/kg
- ED50 [6]: 74 mg/kg
- IC50 [7]: 378 µM
- IC50 [8]: 3.3 µM

Structure (SMILES): O=C(O)C1CN(CCCP(=O)(O)O)CCN1 (stereo not drawn)
- IC50 [9]: 0.08 µM

Structure (SMILES): NC(C(=O)O)c1ccc(CP(=O)(O)O)cc1 (stereo not drawn)
- ED50 [10]: 19 mg/kg
- ED50 [11]: 8 mg/kg
- IC50 [12]: 1.01 µM
- IC50 [13]: 58 µM

Structure (SMILES): NC(C(=O)O)c1cccc(CCP(=O)(O)O)c1 (stereo not drawn)
- I [2]: 35%

Structure (SMILES): NC(Cc1ccccc1CCP(=O)(O)O)C(=O)O (stereo not drawn)
- Max dose [14]: 30 mg/kg
- IA [15]: inactive
- IA [16]: inactive
- IA [17]: inactive
- IC50 [8]: 60.9 µM

Structure (SMILES): NC(C(=O)O)c1cccc(CP(=O)(O)O)c1 (stereo not drawn)
- Max dose [18]: 60 mg/kg
- IC50 [4]: 9.3 µM

Structure (SMILES): NC(CCCCCP(=O)(O)O)C(=O)O (stereo not drawn) [AP-7]
- ED50 [19]: 17 mg/kg
- ED50 [20]: 56 mg/kg
- IC50 [4]: 0.8 µM
- IC50 [21]: 46 µM

Structure (SMILES): NC(Cc1cccc(CCP(=O)(O)O)c1)C(=O)O (stereo not drawn)
- I [1]: 19%

Results, then the compound that gave them:

- I [1]: 15%
Structure (SMILES): NC(Cc1cccc(P(=O)(O)O)c1)C(=O)O (stereo not drawn)

- I [1]: 3%
Structure (SMILES): NC(Cc1ccccc1P(=O)(O)O)C(=O)O (stereo not drawn)

- I [2]: 46%
Structure (SMILES): NC(CCCc1ccccc1CP(=O)(O)O)C(=O)O (stereo not drawn)

- I [2]: 1%
Structure (SMILES): NC(Cc1cccc(CP(=O)(O)O)c1)C(=O)O (stereo not drawn)

- I [1]: 54%
Structure (SMILES): NC(CCc1ccccc1CP(=O)(O)O)C(=O)O (stereo not drawn)

- I [2]: 10%
Structure (SMILES): NC(Cc1ccc(P(=O)(O)O)cc1)C(=O)O (stereo not drawn)
